Screening data deposited in PubChem BioAssay by Broad Institute.
Compounds with a hit are over-represented: about 2.1% of the library has one in this group of screens.
CAL PDZ FP-1 – blocks peptide binding to human CAL PDZ domain. purified CAL PDZ, TMR-peptide fluorescence polarization, 1 h. inhibition, % at 20 µM. 330,000 tested, 0.02% active. AID 504414;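 active means highest replicate inhibition of at least 40%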;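 further: plate controls were DMSO neutral control wells for no effect and unlabeled competitor peptide control wells for full effect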
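Test system: tagged CAL PDZ domain / Buffer or medium: sodium phosphate/NaCl buffer pH 7.4 with TCEP, IgG, Thesit / Reagent: TMR-labelled reporter peptide T*-PRC34 bound in PDZ groove / Compound dosing: single point, 20 µM / Schedule: 1 h incubation at room temperature before polarization reading / Technique: fluorescence polarization (mP) / Benchmarks: unlabelled peptide, DMSO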
CAL PDZ FP-2 – inhibitors of human CAL PDZ peptide binding. Q9HD26. purified CAL PDZ, TMR-peptide fluorescence polarization, 1 h. inhibition, % at 24.9 µM. 300,000 tested, 0.92% active. AID 602252;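 active means mean inhibition of at least 30% with at least half of replicates also reaching 30%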;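 further: 0% = DMSO neutral control and 100% = excess unlabeled competitor peptide PRC23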
SR-BI DiI-HDL act – SR-BI HDL lipid transfer activation | CHO ldlA[mSR-BI] cells, DiI-HDL uptake fluorescence, 3 h; 100 = double the neutral-control signal | activation, % at 12.5 µM | 320,000 tested, 0.096% active;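 active means mean replicate activation of at least 60% and every replicate at or above 60%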;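 further: 0% = median plate neutral-control signal and 100% = twice that signal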
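System: LDL receptor-deficient CHO ldlA cells overexpressing murine SR-BI | Timing: 3 h uptake period with compound, 37 °C | Medium: HEPES-buffered (25 mM, pH 7.4) F12 plus 0.5% BSA | Dosing: Single-point compound dose | Signal: Bottom-read fluorescence, 550/595 nm | Read-out: Retained DiI signal reflecting DiI-HDL uptake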
miR-122 sensor – inhibitors of miR-122 in Huh7 cells. Huh7 miR-122 Renilla luciferase sensor, 48 h; neutral wells = 0, positive control = 100. activation (reporter increase), % at 12.5 µM. 340,000 tested, 0.3% active;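 active means mean replicate activation score at least 90 and every replicate individually at or above 90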;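 further: higher luciferase means less miR-122 activity so hits act as miR-122 inhibitors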
SR-BI DiI inh – blocks mouse SR-BI lipid uptake from DiI-HDL. inhibition, % at 12.5 µM. Q61009. 320,000 tested, 0.96% active. ldlA[mSR-BI] CHO cells, DiI-HDL uptake fluorescence, 3 h;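 active means mean replicate inhibition of at least 70% and a set share of replicates each scoring 70 or more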;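 further: 0% = median of neutral control wells and 100% = median of positive control wells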
Target sequence (Q61009 whole entry, looked up): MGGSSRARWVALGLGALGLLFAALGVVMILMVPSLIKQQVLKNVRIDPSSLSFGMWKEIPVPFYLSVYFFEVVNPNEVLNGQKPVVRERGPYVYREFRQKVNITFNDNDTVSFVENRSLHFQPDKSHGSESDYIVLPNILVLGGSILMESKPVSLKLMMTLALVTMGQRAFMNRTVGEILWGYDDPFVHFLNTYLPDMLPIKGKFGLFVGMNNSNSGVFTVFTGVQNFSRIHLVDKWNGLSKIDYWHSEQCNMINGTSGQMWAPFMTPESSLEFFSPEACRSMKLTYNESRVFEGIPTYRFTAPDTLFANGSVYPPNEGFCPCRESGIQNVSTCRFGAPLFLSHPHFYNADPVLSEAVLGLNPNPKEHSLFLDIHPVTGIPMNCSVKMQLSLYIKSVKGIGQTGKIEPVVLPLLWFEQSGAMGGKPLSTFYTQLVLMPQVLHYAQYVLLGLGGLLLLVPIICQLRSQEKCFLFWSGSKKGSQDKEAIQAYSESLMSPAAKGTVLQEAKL
ARNT TACC3 PPI – disrupts binding between human ARNT and TACC3 | Q9Y6A5 | AlphaScreen His-ARNT PAS-B/GST-TACC3 binding, luminescence; TACC3 fragment carries E629A point mutation | inhibition, % at 9.99 µM | 390,000 tested, 0.66% active | AID 623870;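 active means mean inhibition of replicates at least 50% and at least half of replicates each reaching 50%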;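 further: 0% = complete ARNT plus TACC3 wells and 100% = ARNT alone without TACC3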
* hit, by the source's call; . = not tested or not shown; [ ] = another dose, or the depositor's remark.

SMILES | CAL PDZ FP-1 | CAL PDZ FP-2 | SR-BI DiI-HDL act | miR-122 sensor | SR-BI DiI inh | ARNT TACC3 PPI
COc1cccc(OCCOc2ccc(/C=C3\C(=N)N4N=C(S(C)(=O)=O)SC4=NC3=O)cc2OC)c1 | -5 | 55* | -36 | -1 | 36 | -3
CCOCCCNC(=O)N[C@H](C(=O)OC)C(C)CC (stereo partly drawn) | 0 | -6 | -5 | . | 5 | -2
C=CCN(C(=O)c1csnn1)C(C(=O)NCc1ccccc1)c1c(F)cccc1Cl (stereo not drawn) | 0 | 41* | 18 | . | -18 | -1
O=C(NNC(=O)c1cc(-c2ccncc2)nc2ccccc12)c1ccccc1O | -3 | 2 | -94 | 13 | 94* | 2
CCOc1ccc(NC(=O)CNC(=O)c2ccco2)cc1 | -1 | -1 | 2 | 1 | -2 | -1
CC(C)(C)[S@](=O)N1Cc2cc(C(=O)NCc3ccncc3)nc(-c3cccc(-c4ccc(C#N)cc4)c3)c2[C@@H]1CCO | . | . | . | . | . | 13
Cn1c(-c2ccc(F)cc2)cnc1NCc1ccccc1F | 0 | . | -88 | 1 | 88* | -2
C[C@@H]1CN([C@@H](C)CO)C(=O)c2cccc(NC(=O)C3CCOCC3)c2O[C@@H]1CN(C)S(=O)(=O)c1ccccc1 | . | . | . | 1[16.7 µM] | . | 1
CCCNC(=O)N1C[C@H](C)[C@@H](OC)CN(C)C(=O)c2ccc(NS(C)(=O)=O)cc2OC[C@H]1C | . | . | . | 4[16.7 µM] | . | -4
CCOc1ccc(C(C)=O)cc1COC(=O)c1ccc2c(c1)NC(=O)CS2 | -1 | -3 | -80 | -11 | 80* | 5
CC(C)NC(=O)N[C@@H]1C=C[C@H](CC(=O)NCCN2CCCC2)O[C@@H]1CO | . | . | . | . | . | -3
Cc1noc(C)c1NC(=O)N(C)C[C@@H]1OCCCC[C@@H](C)Oc2ccc(NS(=O)(=O)c3ccc(F)cc3)cc2C(=O)N([C@H](C)CO)C[C@@H]1C | . | . | . | 11[16.7 µM] | . | 2
COc1ccc(C)cc1-n1c(SCC(=O)Nc2cc(C)on2)nc2sc(C)c(C)c2c1=O | . | 81* | 8 | 11 | -8 | -12
CC(C)C#Cc1cnc2c(c1)C(=O)N([C@@H](C)CO)C[C@@H](C)[C@H](CN(C)Cc1cncnc1)O2 | . | . | . | -5[16.7 µM] | . | -1
CCNC(=O)Nc1ccc2c(c1)C(=O)N(C)[C@H]1CC[C@H](CC(=O)NCc3cccc(F)c3)O[C@H]1CO2 | . | . | . | 4[16.7 µM] | . | -35
COc1cc(C2CC(=O)NC(SCC(=O)Nc3ccccc3C)=C2C#N)ccc1O (stereo not drawn) | 0 | 12 | 17 | 2 | -17 | 68*
CC(C)CC#Cc1cnc2c(c1)C(=O)N([C@@H](C)CO)C[C@H](C)[C@@H](CN(C)Cc1ccc(C(=O)O)cc1)O2 | . | . | . | -7[16.7 µM] | . | 1
CCCC(C)NS(=O)(=O)c1ccc(OC)c(C)c1 (stereo not drawn) | -1 | -2 | 16 | 153* | -16 | 20
Cc1ccc(S(=O)(=O)N(C)C[C@@H]2Oc3c(cccc3N(C)C)C(=O)N([C@H](C)CO)C[C@@H]2C)cc1 | . | . | . | -8[16.7 µM] | . | .
CCCC#Cc1ccc2c(c1)O[C@H](CN(C)C(=O)COC)[C@@H](C)CN([C@@H](C)CO)S2(=O)=O | . | . | . | -17[16.7 µM] | . | -1
CCC(=O)N1C[C@H]2[C@@H](c3ccccc31)[C@@H](CO)N2C(=O)Nc1ccccc1 | . | . | . | 33[16.7 µM] | . | -9
CC1(CSc2ccccc2)CC(=O)N1 (stereo not drawn) | . | . | . | -4 | . | .
Cc1cccc(OCC(=O)NC(=S)NNC(=O)c2ccncc2)c1 | -1 | -1 | -14 | -3 | 14 | 56*
COc1ccc(NC(=O)C(CC(C)C)NC(=O)C2CCC(C)CC2)c(OC)c1 (stereo not drawn) | -1 | -4 | -72 | 4 | 72* | -2
CCCC(C)C(=O)Nc1nc(C)c(-c2csc(Nc3cc(Cl)ccc3C)n2)s1 (stereo not drawn) | 0 | -1 | -82 | . | 82* | 0
COc1ccc(S(=O)(=O)N(C)C[C@@H]2OCCCC[C@@H](C)Oc3ccc(NS(=O)(=O)c4ccc(F)cc4)cc3C(=O)N([C@H](C)CO)C[C@H]2C)cc1 | . | . | . | -15[16.7 µM] | . | -7
Cc1ccc(NC(=S)NC(=O)C2CC2)cc1Cl | -4 | 52* | -10 | -3 | 10 | 1
